Columns and labels:
Plasmodium falciparum = assay: Antimalarial activity against chloroquine-sensitive Plasmodium falciparum 3D7 infected in human erythrocytes assessed as [3H]hypoxanthine incorporation after 24 hrs by liquid scintillation and luminescence counting; assay type: functional, organism-based
Summary of the method: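 3D7 P. falciparum kept in human erythrocytes in RPMI-1640 with 25 mM HEPES, 32 mM NaHCO3, 10% human serum, under 3% O2/4% CO2/93% N2. Assay at 2% parasitemia, 0.5% haematocrit, triplicate, 37 °C. 0.5 µCi [3H]-hypoxanthine added after 24 h, then 24 h more (48 h total). Harvested and scintillation counted. IC50 by probit interpolation of log dose–response versus control wells.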

HL-60 = assay: Antitumor activity against human HL60 cells after 72 hrs by MTT assay; assay type: functional, cell-based; conditions: HL-60, 72 h
Summary of the method: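 HL-60 cells in RPMI-1640 with 10% FBS and 1% L-glutamine, passages 5–15, viability >95%. 2.5 × 10^4 cells/well exposed to 0.01–100 µM for 72 h, DMSO final <0.5% v/v. MTT added for 4 h at 37 °C, then SDS/DMF lysis for 4 h. A570, reference 590 nm, as % of vehicle. Quadruplicate, ≥3 experiments. IC50 from individual curves.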

| SMILES | IC50 (Plasmodium falciparum) | IC50 (HL-60) |
| --- | --- | --- |
| C[C@H]1[C@@H](CCNCCCCNCCCN)O[C@@H]2O[C@@]3(C)CC[C@H]4[C@H](C)CC[C@@H]1[C@@]24OO3 | 259 nM | 17.8 µM |
| C[C@H]1[C@@H](CCNCCCN(CCCCNC(=O)OC(C)(C)C)C(=O)OC(C)(C)C)O[C@@H]2O[C@@]3(C)CC[C@H]4[C@H](C)CC[C@@H]1[C@@]24OO3 | 0.76 nM | 16.6 µM |
| C[C@H]1[C@@H](CCN(CCCCNC(=O)OC(C)(C)C)CCCNC(=O)OC(C)(C)C)O[C@@H]2O[C@@]3(C)CC[C@H]4[C@H](C)CC[C@@H]1[C@@]24OO3 | > 100 nM | > 100 µM |
| C[C@H]1[C@@H](CCNCCCCN(CCCNC(=O)OC(C)(C)C)C(=O)OC(C)(C)C)O[C@@H]2O[C@@]3(C)CC[C@H]4[C@H](C)CC[C@@H]1[C@@]24OO3 | 0.21 nM | 11.6 µM |
| C[C@H]1[C@@H](CC(=O)NCCCN(CCCCNC(=O)OC(C)(C)C)C(=O)OC(C)(C)C)O[C@@H]2O[C@@]3(C)CC[C@H]4[C@H](C)CC[C@@H]1[C@@]24OO3 | 4.3 nM | 31.2 µM |
| C[C@H]1[C@@H](CC(=O)N(CCCCNC(=O)OC(C)(C)C)CCCNC(=O)OC(C)(C)C)O[C@@H]2O[C@@]3(C)CC[C@H]4[C@H](C)CC[C@@H]1[C@@]24OO3 | 4.8 nM | > 100 µM |
| C[C@H]1[C@@H](CC(=O)NCCCCN(CCCNC(=O)OC(C)(C)C)C(=O)OC(C)(C)C)O[C@@H]2O[C@@]3(C)CC[C@H]4[C@H](C)CC[C@@H]1[C@@]24OO3 | 2.6 nM | 22 µM |
| C[C@H]1[C@@H](CCNCCCNCCCCN)O[C@@H]2O[C@@]3(C)CC[C@H]4[C@H](C)CC[C@@H]1[C@@]24OO3 | 350 nM | 29.2 µM |
| C[C@H]1[C@@H](CCN(CCCN)CCCCN)O[C@@H]2O[C@@]3(C)CC[C@H]4[C@H](C)CC[C@@H]1[C@@]24OO3 | 15.2 nM | > 100 µM |
| C[C@H]1[C@@H](CC(=O)NCCCCNCCCN)O[C@@H]2O[C@@]3(C)CC[C@H]4[C@H](C)CC[C@@H]1[C@@]24OO3 | 727 nM | 35.2 µM |
| C[C@H]1[C@@H](CC(=O)NCCCNCCCCN)O[C@@H]2O[C@@]3(C)CC[C@H]4[C@H](C)CC[C@@H]1[C@@]24OO3 | 81 nM | 47.7 µM |
| C[C@H]1[C@@H](CC(=O)N(CCCN)CCCCN)O[C@@H]2O[C@@]3(C)CC[C@H]4[C@H](C)CC[C@@H]1[C@@]24OO3 | 108 nM | > 100 µM |
| C[C@@H]1CC[C@H]2[C@@H](C)C(=O)O[C@@H]3O[C@@]4(C)CC[C@@H]1[C@]32OO4 [ARTEMISININ] | 9.2 nM | – |

— ChEMBL document CHEMBL1156965, “Design, synthesis and antimalarial/anticancer evaluation of spermidine linked artemisinin conjugates designed to exploit polyamine transporters in Plasmodium falciparum and HL-60 cancer cell lines” (Bioorg Med Chem, 2010)
